Screens: PubChem, The Scripps Research Institute Molecular Screening Center
Compounds with a hit are over-represented: about 2% of the library has one in this group of screens.
CHRM5 PAM: potentiates acetylcholine response at human M5 receptor. CHO-K1 hM5, Fluo-8 calcium, ACh EC20 PAM; 0% = ACh EC20, 100% = ACh EC100. activation, % at 3 µM. 360,000 tested, 0.3% active. AID 624038;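 active = activation above the run cutoff, the mean activation of all test compounds plus 3 SD, cut at about 18% in these data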
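system = human M5 receptor in CHO-K1 cells | compound = one concentration, 3 µM final (nominal) | schedule = Post-acetylcholine fluorescence recording 140 s | signal = Fluo-8 calcium dye fluorescence, kinetic read | benchmarks = low control EC20 acetylcholine (0%), high control EC100 acetylcholine (100%) | repeats = singlicate, one well per test compound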
CHRM1 agonist: human M1 muscarinic receptor agonism; CHO-K1 hM1, Fluo-8 calcium fluorescence, agonist mode; 0% DMSO, 100% acetylcholine EC100; activation, % at 3 µM; 360,000 tested, 0.33% active; AID 588814;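 active = activation above the run's mean compound activation plus 3 SD, cut at about 16% in these data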;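 also: peak over basal fluorescence ratio within a 140 s kinetic read after compound addition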
M5 antag: antagonists of human muscarinic M5 receptor (CHRM5); CHO-hM5 cells, Fluo-8 calcium fluorescence, ACh EC80; inhibition, % at 3 µM; 360,000 tested, 0.59% active;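 active = inhibition above a per-plate cutoff, the mean of that plate's test compounds plus 3 SD, cut at about 27% in these data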;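 also: 0% = acetylcholine EC80 with DMSO and 100% = DMSO without agonist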
CHRM5 agonist: agonists of human muscarinic M5 receptor (CHRM5); P08912; CHO-K1 hM5 cells, Fluo-8 calcium fluorescence; 0% DMSO wells, 100% maximal acetylcholine response; activation, % at 3 µM; 360,000 tested, 0.19% active;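 active = activation above the run's mean over test compounds plus 3 SD, cut at about 23% in these data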;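 also: signal is peak over basal fluorescence ratio across the kinetic read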
CHRM1 PAM: human CHRM1 positive allosteric modulation | activation, % at 3 µM | P11229 | 360,000 tested, 0.088% active | CHO-K1 hM1, Fluo-8 calcium fluorescence, ACh EC20; 0% = ACh EC20, 100% = maximal ACh; in the data active = activation above about 19%, passing the limit was not always enough
M1 antag: human CHRM1 antagonism; AID 588852; 360,000 tested, 1.3% active; inhibition, % at 3 µM; P11229; CHO-K1 hM1, Fluo-8 calcium fluorescence, ACh EC80 antagonist;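 active = percent inhibition above its own plate's cutoff, namely the mean of that plate's compound wells plus 3 SD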;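 also: peak over basal fluorescence ratio during 140 s after agonist addition; 0% = ACh EC80 plus DMSO and 100% = DMSO alone without agonist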
* hit, by the source's call; . = not tested or not shown.

SMILES	CHRM5 PAM	CHRM1 agonist	M5 antag	CHRM5 agonist	CHRM1 PAM	M1 antag
CCNC(=O)c1cc2c(c(-c3cccc(-c4ccccc4F)c3)n1)[C@@H](CCO)N(C(=O)CC)C2	-1.0	.	0.4	1.2	.	.
CCOC(=O)C1(CCOc2ccccc2)CCN(Cc2ccccc2O)CC1	-15.8	-3.7	7.2	-22.3	7.4	-14.6
CCOC(=O)C1CCCN(c2ncnc3c2cnn3-c2cccc(C)c2)C1 (centres undefined)	-13.1	44.1*	-3.2	17.2	-25.6	16.2
COCc1cc(C)nc(SCC[N+](C)(C)CC(=O)Nc2cccc(C(F)(F)F)c2)c1C#N	-3.7	-8.7	-0.2	-6.2	-20.0	40.2*
CCN(Cc1ccccc1)c1cc2c(c3c1ccn3C)C1CCC2C1 (centres undefined)	-1.4	-3.4	4.4	-1.4	6.0	-8.9
COc1ccc(F)cc1-c1cc(C(=O)N2CCc3ccccc3C2)[nH]n1	-0.4	-2.1	9.5	-1.8	5.0	-20.1
O=C(Nc1ccncc1)c1ccc2c(c1)C(=O)N(C1CCCCC1)C2=O	-40.7	6.2	30.8*	5.8	-15.1	35.5*
Oc1ccccc1N=Cc1c(O)ccc2ccccc12	0.1	22.3*	10.6	4.5	2.7	7.1
